Results reported in ChEMBL document CHEMBL4219175, “Synthesis and biological evaluation of aminothiazoles against Histoplasma capsulatum and Cryptococcus neoformans” (Bioorg Med Chem, 2018).
≈ marks a conversion by molar mass, not a printed value.

Assays:
Histoplasma capsulatum [1] = assay: Antifungal activity against Histoplasma capsulatum G217B ATCC 26032 at pH 7 measured over 5 days; assay type: functional, organism-based; details: G217B ATCC 26032, 120 h
Method in brief: (§1)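 Yeasts pre-grown in HMM (37 °C, 5% CO2) to exponential phase, counted by hemacytometer, diluted into RPMI buffered with 25 mM HEPES (pH 7.0) or 25 mM MOPS (pH 5.0) at 5 x 10^5 per well; two-fold dilutions 40 to 0.078 µM, 37 °C, agitated twice daily. A595 read over 5 days, normalized to DMSO controls; 4-day data fitted by 4-parameter regression for IC50; MIC = ≤10% growth.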

Cryptococcus neoformans [2] = assay: Antifungal activity against wild type fluconazole-sensitive Cryptococcus neoformans serotype A H99 at pH 7 measured over 4 days; assay type: functional, organism-based; details: var grubii H99 , 96 h
Method in brief: (§2)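 YPD-grown exponential-phase yeasts, hemacytometer-counted, diluted into RPMI buffered to pH 7.0 with 25 mM HEPES (or pH 5.0 with […] for pH comparison) at 2 x 10^3 per well; two-fold series 40 to 0.078 µM, 37 °C, agitated twice daily. A595 followed over 4 days versus DMSO controls; day-3 turbidity fitted by 4-parameter regression for IC50; MIC = growth ≤10% of untreated.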

P388D1 = assay: Cytotoxicity against mouse P388D1 cells assessed as reduction in cell viability after 72 hrs by resazurin-based fluorescence assay; details: P388D1, 72 h
Method in brief: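 P388D1 cells in Ham's F-12 + 10% FBS + 2 mM L-glutamine seeded at 5 x 10^3 per well, adhered overnight, exposed to compounds 80 to 0.3 µM for 72 h. Viability read as resorufin fluorescence (530/590 nm) after 0.1 mM resazurin, pre-saturation time points, versus untreated cells; three biological replicates; IC50 by non-linear regression.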

[3] = Therapeutic index, ratio of IC50 for mouse P388D1 cells to IC50 for wild type Cryptococcus neoformans serotype A H99; assay type: toxicity; details: read-out: Ratio IC50
Method in brief: (§3)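 Ratio of P388D1 IC50 (72 h resazurin viability, 80 to 0.3 µM) to yeast IC50 from RPMI/HEPES pH 7.0 broth dilution with A595 turbidity and 4-parameter regression.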

[4] = Therapeutic index, ratio of IC50 for mouse P388D1 cells to IC50 for Histoplasma capsulatum G217B ATCC 26032; assay type: toxicity; details: read-out: Ratio IC50; method in brief: as §3
Cryptococcus neoformans [5] = assay: Antifungal activity against fluconazole-resistant Cryptococcus neoformans serotype A MRL862 harboring erg11 mutant measured over 4 days; assay type: functional, organism-based; details: MRL862, 96 h; method in brief: as §2
Histoplasma capsulatum [6] = assay: Antifungal activity against RFP expressing Histoplasma capsulatum infected in LacZ-expressing mouse P388D1 cells incubated for 6 days measured daily by fluorescence assay; assay type: functional, organism-based
Method in brief: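 LacZ-expressing P388D1 macrophages (3x10^4 per well, adhered 3 h) infected with RFP Histoplasma yeasts at MOI 1:2 for 3 h, medium replaced with F-12 + 10% serum, overnight at 37 °C, then compound gradient added for 6 days. RFP fluorescence (530/590 nm) read daily; day-4 values relative to untreated infected cells fitted by non-linear regression; triplicate.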

Cryptococcus neoformans [7] = assay: Antifungal activity against wild-type fluconazole-sensitive Cryptococcus neoformans serotype D B3501 measured over 4 days; assay type: functional, organism-based; details: B3501, 96 h; method in brief: as §2
Cryptococcus neoformans [8] = assay: Antifungal activity against fluconazole-resistant Cryptococcus neoformans serotype A TES9 harboring erg11 mutant measured over 4 days; assay type: functional, organism-based; details: TES9, 96 h; method in brief: as §2
Histoplasma capsulatum [9] = assay: Antifungal activity against Histoplasma capsulatum G217B ATCC 26032 at pH 5 measured over 5 days; assay type: functional, organism-based; details: G217B ATCC 26032, 120 h; method in brief: as §1
Cryptococcus neoformans [10] = assay: Antifungal activity against wild type fluconazole-sensitive Cryptococcus neoformans serotype A H99 at pH 5 measured over 4 days; assay type: functional, organism-based; details: var grubii H99 , 96 h; method in brief: as §2
[11] = Ratio of aqueous solubility at pH 5 to aqueous solubility at pH 7; assay type: physicochemical; details: buffer
[12] = Aqueous solubility of the compound at pH 7; assay type: physicochemical; details: aqueous medium
[13] = Aqueous solubility of the compound at pH 5; assay type: physicochemical; details: aqueous medium

Structure (SMILES)	IC50 (Histoplasma capsulatum [1])	MIC90 (Histoplasma capsulatum [1])	IC50 (Cryptococcus neoformans [2])	MIC90 (Cryptococcus neoformans [2])	IC50 (P388D1)	selectivity ratio [4]	other results
O=C(CCC1CCCCC1)Nc1ncc(CC2CCCC2)s1	> 20000 nM	> 40 µM	> 20 µM	> 40 µM	–	–	–
O=C(Nc1ncc(Cc2ccccc2)s1)C1CCCCC1	1060 nM	2.5 µM (≈ 0.751 µg/mL)	1.36 µM	2.5 µM (≈ 0.751 µg/mL)	> 40 µM	> 38	selectivity ratio [3]: > 29
O=C(CCC1CCCCC1)Nc1ncc(Cc2cccc3c2CCC3)s1	380 nM	0.63 µM (≈ 0.232 µg/mL)	> 20 µM	> 40 µM	> 40 µM	> 105	–
O=C(CCC1CCCCC1)Nc1ncc(C(=O)c2cccc3ccccc23)s1	640 nM	1.25 µM (≈ 0.491 µg/mL)	> 20 µM	> 40 µM	> 40 µM	> 63	–
O=C(c1cnc(NC(=O)C2CCCCC2)s1)c1cccc2ccccc12	190 nM	0.31 µM (≈ 0.113 µg/mL)	0.89 µM	2.5 µM (≈ 0.911 µg/mL)	> 40 µM	> 211	IC50 (Cryptococcus neoformans [5]): 410 nM; MIC90 (Cryptococcus neoformans [5]): 1.25 µM (≈ 0.456 µg/mL); selectivity ratio [3]: > 45; MIC (Histoplasma capsulatum [6]; 144 h): 1.25 µM (≈ 0.456 µg/mL); IC50 (Histoplasma capsulatum [6]; P388D1, 144 h): 710 nM; IC50 (Cryptococcus neoformans [7]): 380 nM; MIC90 (Cryptococcus neoformans [7]): 1.25 µM (≈ 0.456 µg/mL); IC50 (Cryptococcus neoformans [8]): 470 nM; MIC90 (Cryptococcus neoformans [8]): 1.25 µM (≈ 0.456 µg/mL)
O=C(Nc1ncc(Cc2cccnc2)s1)C1CCCCC1	> 20000 nM	–	> 20 µM	–	–	–	IC50 (Histoplasma capsulatum [9]): > 20 µM; MIC90 (Histoplasma capsulatum [9]): > 40 µM; IC50 (Cryptococcus neoformans [10]): > 20 µM; MIC90 (Cryptococcus neoformans [10]): > 40 µM; Ratio [11]: 1.7; solubility [12]: 340 µg/mL (≈ 1130 µM); solubility [13]: 590 µg/mL (≈ 1960 µM)
O=C(CCC1CCCCC1)Nc1ncc(Cc2cccc3c2CCCC3)s1	900 nM	2.5 µM (≈ 0.956 µg/mL)	> 20 µM	> 40 µM	24.3 µM	27	–
O=C(CCC1CCCCC1)Nc1ncc(Cc2cccc3ccccc23)s1	600 nM	1.25 µM (≈ 0.473 µg/mL)	> 20 µM	> 40 µM	27.6 µM	46	–
O=C(Nc1ncc(Cc2cccc3nsnc23)s1)C1CCCCC1	1540 nM	2.5 µM (≈ 0.896 µg/mL)	1.52 µM	5 µM (≈ 1.79 µg/mL)	> 40 µM	> 26	selectivity ratio [3]: > 26
O=C(Nc1ncc(Cc2cc3sccc3s2)s1)C1CCCCC1	> 20000 nM	> 40 µM	> 20 µM	> 40 µM	–	–	–
O=C(CCC1CCCCC1)Nc1ncc(Cc2ccnc3ccccc23)s1	> 20000 nM	> 40 µM	> 20 µM	–	–	–	IC50 (Histoplasma capsulatum [9]): 15.7 µM; MIC90 (Histoplasma capsulatum [9]): 40 µM (≈ 15.2 µg/mL); IC50 (Cryptococcus neoformans [10]): > 20 µM; MIC90 (Cryptococcus neoformans [10]): > 40 µM; Ratio [11]: 1.7; solubility [12]: 3 µg/mL (≈ 7.9 µM); solubility [13]: 5 µg/mL (≈ 13.2 µM)
O=C(CCC1CCCCC1)Nc1ncc(Cc2ccncc2)s1	7670 nM	20 µM (≈ 6.59 µg/mL)	> 20 µM	–	> 40 µM	> 5	IC50 (Histoplasma capsulatum [9]): 11.1 µM; MIC90 (Histoplasma capsulatum [9]): 40 µM (≈ 13.2 µg/mL); IC50 (Cryptococcus neoformans [10]): > 20 µM; MIC90 (Cryptococcus neoformans [10]): > 40 µM; Ratio [11]: 3.5; solubility [12]: 40 µg/mL (≈ 121 µM); solubility [13]: 140 µg/mL (≈ 425 µM)
O=C(Nc1ncc(Cc2csc3ccccc23)s1)C1CCCCC1	> 20000 nM	> 40 µM	> 20 µM	> 40 µM	–	–	–
O=C(CCC1CCCCC1)Nc1ncc(Cc2csc3ccccc23)s1	270 nM	0.63 µM (≈ 0.242 µg/mL)	> 20 µM	> 40 µM	16.9 µM	63	–
O=C(CCC1CCCCC1)Nc1ncc(Cc2ccccc2)s1	800 nM	1.25 µM (≈ 0.411 µg/mL)	> 20 µM	> 40 µM	> 40 µM	> 50	–
O=C(CCC1CCCCC1)Nc1ncc(Cc2cccc3ccsc23)s1	920 nM	5 µM (≈ 1.92 µg/mL)	> 20 µM	> 40 µM	18.9 µM	21	–
